Results published in ChEMBL document CHEMBL3351505, “Ultrasound-assisted synthesis of novel 1,2,3-triazoles coupled diaryl sulfone moieties by the CuAAC reaction, and biological evaluation of them as antioxidant and antimicrobial agents” (Eur J Med Chem, 2014).
In brackets after ≈: the same amount, converted by molar mass. Activity calls are given as the source filed them. No cut-off for these calls is given here.

Experiments:
[1] = system: Priestia megaterium; experiment: Antibacterial activity against Bacillus megaterium ATCC 9885 after 24 hrs by two fold serial dilution method; type: functional
[2] = system: Klebsiella pneumoniae; experiment: Antibacterial activity against Klebsiella pneumoniae ATCC 13883 after 24 hrs by two fold serial dilution method; type: functional
[3] = system: Saccharomyces cerevisiae; experiment: Antifungal activity against Saccharomyces cerevisiae at 50 mg/mL after 48 hrs by agar well diffusion method; type: functional
[4] = system: Klebsiella pneumoniae; experiment: microbe, parasite or virus in culture; settings: ATCC 13883, 24 h, read-out: DIZ
[5] = system: Bacillus subtilis; experiment: microbe, parasite or virus in culture; settings: ATCC 6633, 24 h, read-out: DIZ
[6] = system: Micrococcus luteus; experiment: Antibacterial activity against Sarcina lutea after 24 hrs by two fold serial dilution method; type: functional
[7] = system: Candida albicans; experiment: Antifungal activity against Candida albicans NRRL Y-477 after 48 hrs by two fold serial dilution method; type: functional
Method in brief: (§1)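 Two-fold serial broth dilution in a suitable broth, run only on compounds giving inhibition zones of at least 16 mm. Final concentrations were […]. Each 5 mL received 0.1 mL inoculum and was incubated 48 h at 28 °C. MIC was the lowest concentration without growth.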

[8] = system: Priestia megaterium; experiment: Antibacterial activity against Bacillus megaterium ATCC 9885 at 50 mg/mL after 24 hrs by agar well diffusion method; type: functional
[9] = system: Staphylococcus aureus; experiment: microbe, parasite or virus in culture; settings: ATCC 29213, 24 h, read-out: DIZ
[10] = system: Candida albicans; experiment: Antifungal activity against Candida albicans NRRL Y-477 at 50 mg/mL after 48 hrs by agar well diffusion method; type: functional
[11] = system: Pseudomonas aeruginosa; experiment: microbe, parasite or virus in culture; settings: ATCC 27953, 24 h, read-out: DIZ
[12] = system: Saccharomyces cerevisiae; experiment: Antifungal activity against Saccharomyces cerevisiae after 48 hrs by two fold serial dilution method; type: functional; method in brief: as §1
[13] = system: Bacillus subtilis; experiment: Antibacterial activity against Bacillus subtilis ATCC 6633 after 24 hrs by two fold serial dilution method; type: functional
[14] = system: Micrococcus luteus; experiment: Antibacterial activity against Sarcina lutea at 50 mg/mL after 24 hrs by agar well diffusion method; type: functional
[15] = system: Aspergillus niger; experiment: Antifungal activity against Aspergillus niger at 50 mg/mL after 48 hrs by agar well diffusion method; type: functional
[16] = system: Escherichia coli; experiment: Antibacterial activity against Escherichia coli ATCC 25922 after 24 hrs by two fold serial dilution method; type: functional
[17] = system: Aspergillus niger; experiment: Antifungal activity against Aspergillus niger after 48 hrs by two fold serial dilution method; type: functional; method in brief: as §1
[18] = system: Pseudomonas aeruginosa; settings: ATCC 27953, 50 mg/mL
[19] = system: Staphylococcus aureus; settings: ATCC 29213, 50 mg/mL
[20] = system: Bacillus subtilis; settings: ATCC 6633, 50 mg/mL
[21] = system: Klebsiella pneumoniae; settings: ATCC 13883, 50 mg/mL
[22] = system: Pseudomonas aeruginosa; experiment: Antibacterial activity against Pseudomonas aeruginosa ATCC 27953 after 24 hrs by two fold serial dilution method; type: functional
[23] = system: Escherichia coli; experiment: Antibacterial activity against Escherichia coli ATCC 25922 at 50 mg/mL after 24 hrs by agar well diffusion method; type: functional, organism-based
Method in brief: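 Agar well diffusion: bacterial suspension at 1 × 10⁸ CFU/mL spread on nutrient agar; 10 mm wells cut in solidified agar and filled with compound in DMSO; plates incubated 24 h at 37 °C; inhibition zone diameter read; DMSO as negative control.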

[24] = system: Staphylococcus aureus; experiment: Antibacterial activity against Staphylococcus aureus ATCC 29213 after 24 hrs by two fold serial dilution method; type: functional
[25] = system: Bacillus subtilis; experiment: Antibacterial activity against Bacillus subtilis ATCC 6633 using 100 uL of test compound after 24 hrs by agar well diffusion method; type: functional
Method in brief: (§2)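 Agar well diffusion. Nutrient agar was spread with bacterial suspension at 1×10⁸ CFU/mL, and 10 mm wells were cut. Wells were loaded with compound solution made at 200 mg per 1 mL DMSO. Plates were incubated 24 h at 37 °C and inhibition zones were measured. DMSO served as the negative control.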

[26] = system: Escherichia coli; experiment: Antibacterial activity against Escherichia coli ATCC 25922 using 100 uL of test compound after 24 hrs by agar well diffusion method; type: functional; method in brief: as §2
[27] = system: Saccharomyces cerevisiae; experiment: Antifungal activity against Saccharomyces cerevisiae using 100 uL of test compound after 48 hrs by agar well diffusion method; type: functional
Method in brief: as §2, with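 “Sabouraud dextrose” for “Nutrient”, “yeast or fungal” for “bacterial”, “1×10⁶” for “1×10⁸”, “48” for “24”, “28” for “37”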

[28] = system: Staphylococcus aureus; experiment: Antibacterial activity against Staphylococcus aureus ATCC 29213 using 100 uL of test compound after 24 hrs by agar well diffusion method; type: functional; method in brief: as §2
[29] = system: Micrococcus luteus; experiment: Antibacterial activity against Sarcina lutea using 100 uL of test compound after 24 hrs by agar well diffusion method; type: functional; method in brief: as §2
[30] = system: Klebsiella pneumoniae; experiment: Antibacterial activity against Klebsiella pneumoniae ATCC 13883 using 100 uL of test compound after 24 hrs by agar well diffusion method; type: functional; method in brief: as §2
[31] = system: Aspergillus niger; experiment: Antifungal activity against Aspergillus niger using 100 uL of test compound after 48 hrs by agar well diffusion method; type: functional
Method in brief: as §2, with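 “Sabouraud dextrose” for “Nutrient”, “yeast or fungal” for “bacterial”, “1×10⁶” for “1×10⁸”, “48” for “24”, “28” for “37”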

[32] = Antioxidant activity assessed as DPPH free radical scavenging activity by spectrophotometric assay; type: physicochemical
Method in brief: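 Sample solutions at several concentrations were added to 0.004% DPPH in methanol and incubated 60 min in the dark. Absorbance was read at 517 nm against a blank. Inhibition % = (A_blank − A_sample)/A_blank × 100, where the control contained all reagents except the test compound.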

[33] = system: Candida albicans; experiment: Antifungal activity against Candida albicans NRRL Y-477 using 100 uL of test compound after 48 hrs by agar well diffusion method; type: functional
Method in brief: as §2, with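 “Sabouraud dextrose” for “Nutrient”, “yeast or fungal” for “bacterial”, “1×10⁶” for “1×10⁸”, “48” for “24”, “28” for “37”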

[34] = system: Priestia megaterium; experiment: Antibacterial activity against Bacillus megaterium ATCC 9885 using 100 uL of test compound after 24 hrs by agar well diffusion method; type: functional; method in brief: as §2
[35] = system: Pseudomonas aeruginosa; experiment: Antibacterial activity against Pseudomonas aeruginosa ATCC 27953 using 100 uL of test compound after 24 hrs by agar well diffusion method; type: functional; method in brief: as §2

| Compound | MIC ([2]; ATCC 13883, 24 h) | MIC [6] | MIC [7] | MIC [12] | MIC ([13]; ATCC 6633, 24 h) | MIC ([16]; ATCC 25922, 24 h) | MIC [17] | MIC [1] | MIC [22] | MIC [24] | IC50 [32] | diameter of the inhibition zone (DIZ) [25] | diameter of the inhibition zone (DIZ) [26] | diameter of the inhibition zone (DIZ) [27] | diameter of the inhibition zone (DIZ) [28] | diameter of the inhibition zone (DIZ) [29] | diameter of the inhibition zone (DIZ) [30] | diameter of the inhibition zone (DIZ) [31] | diameter of the inhibition zone (DIZ) [33] | diameter of the inhibition zone (DIZ) [34] | further results |
| --- | --- | --- | --- | --- | --- | --- | --- | --- | --- | --- | --- | --- | --- | --- | --- | --- | --- | --- | --- | --- | --- |
| O=C(O)c1cn(C2CC2)c2cc(N3CCNCC3)c(F)cc2c1=O [CIPROFLOXACIN] | 25 µg/mL (≈ 75.4 µM) | 25 µg/mL (≈ 75.4 µM) | inactive | inactive | 25 µg/mL (≈ 75.4 µM) | 25 µg/mL (≈ 75.4 µM) | inactive | – | – | – | – | – | – | – | – | – | – | – | – | – | MIC ([1]; ATCC 9885, 24 h): 25 µg/mL (≈ 75.4 µM); diameter of the inhibition zone (DIZ) [3]: inactive; zone of inhibition at 50000 µg/mL [4]: 25 mm; zone of inhibition at 50000 µg/mL [5]: 22 mm; zone of inhibition at 50000 µg/mL ([8]; ATCC 9885, 24 h, read-out: DIZ): 24 mm; zone of inhibition at 50000 µg/mL [9]: 20 mm; diameter of the inhibition zone (DIZ) [10]: inactive; zone of inhibition at 50000 µg/mL [11]: 24 mm; zone of inhibition at 50000 µg/mL ([14]; read-out: DIZ): 20 mm; diameter of the inhibition zone (DIZ) [15]: inactive |
| Clc1ccccc1C(c1ccccc1)(c1ccccc1)n1ccnc1 [CLOTRIMAZOLE] | – | inactive | – | 25 µg/mL (≈ 72.5 µM) | – | – | 25 µg/mL (≈ 72.5 µM) | inactive | inactive | inactive | – | – | – | – | – | – | – | – | – | – | MIC [2]: inactive; DIZ [18]: inactive; DIZ [19]: inactive; zone of inhibition at 50000 µg/mL ([3]; read-out: DIZ): 31 mm; DIZ [20]: inactive; DIZ [21]: inactive; MIC ([7]; NRRL Y-477, 48 h): 25 µg/mL (≈ 72.5 µM); diameter of the inhibition zone (DIZ) [8]: inactive; zone of inhibition at 50000 µg/mL ([10]; NRRL Y-477, 48 h, read-out: DIZ): 30 mm; diameter of the inhibition zone (DIZ) [23]: inactive; MIC [13]: inactive; diameter of the inhibition zone (DIZ) [14]: inactive; zone of inhibition at 50000 µg/mL ([15]; read-out: DIZ): 33 mm; MIC [16]: inactive |

Further lines, with some results ahead:

| MIC ([2]; ATCC 13883, 24 h) | MIC [6] | MIC [7] | MIC [12] | MIC ([13]; ATCC 6633, 24 h) | MIC ([16]; ATCC 25922, 24 h) | MIC [17] | MIC [1] | MIC [22] | MIC [24] | IC50 [32] | Compound | diameter of the inhibition zone (DIZ) [25] | diameter of the inhibition zone (DIZ) [26] | diameter of the inhibition zone (DIZ) [27] | diameter of the inhibition zone (DIZ) [28] | diameter of the inhibition zone (DIZ) [29] | diameter of the inhibition zone (DIZ) [30] | diameter of the inhibition zone (DIZ) [31] | diameter of the inhibition zone (DIZ) [33] | diameter of the inhibition zone (DIZ) [34] | further results |
| --- | --- | --- | --- | --- | --- | --- | --- | --- | --- | --- | --- | --- | --- | --- | --- | --- | --- | --- | --- | --- | --- |
| 200 µg/mL (≈ 339 µM) | 200 µg/mL (≈ 339 µM) | – | 200 µg/mL (≈ 339 µM) | – | 200 µg/mL (≈ 339 µM) | 50 µg/mL (≈ 84.6 µM) | inactive | 200 µg/mL (≈ 339 µM) | inactive | 500 µg/mL (≈ 846 µM) | O=S(=O)(c1ccccc1)c1ccc(C(Cc2cn(Cc3ccccc3)nn2)OCc2cn(Cc3ccccc3)nn2)cc1 (stereo not given) | 15 mm | 19 mm | 18 mm | 14 mm | 17 mm | 17 mm | 30 mm | 18 mm | 14 mm | MIC ([7]; NRRL Y-477, 48 h): 200 µg/mL (≈ 339 µM); MIC [13]: inactive; diameter of the inhibition zone (DIZ) [35]: 18 mm |
| 200 µg/mL (≈ 370 µM) | inactive | inactive | inactive | 200 µg/mL (≈ 370 µM) | 200 µg/mL (≈ 370 µM) | 200 µg/mL (≈ 370 µM) | inactive | 200 µg/mL (≈ 370 µM) | – | 800 µg/mL (≈ 1480 µM) | CC(O)(Cc1cn(CC(=O)c2ccc(Br)cc2)nn1)c1ccc(S(=O)(=O)c2ccccc2)cc1 (stereo not given) | 17 mm | 17 mm | 14 mm | 17 mm | inactive | 19 mm | 20 mm | 15 mm | inactive | MIC ([24]; ATCC 29213, 24 h): 200 µg/mL (≈ 370 µM); diameter of the inhibition zone (DIZ) [35]: 19 mm |
| – | 200 µg/mL (≈ 430 µM) | inactive | inactive | 200 µg/mL (≈ 430 µM) | – | 50 µg/mL (≈ 107 µM) | – | 200 µg/mL (≈ 430 µM) | inactive | 275 µg/mL (≈ 591 µM) | O=C(Cn1cc(CC(O)c2ccc(S(=O)(=O)c3ccccc3)cc2)nn1)c1ccc(F)cc1 (stereo not given) | 19 mm | 14 mm | inactive | 14 mm | 20 mm | 15 mm | 32 mm | 13 mm | 17 mm | MIC ([1]; ATCC 9885, 24 h): 200 µg/mL (≈ 430 µM); MIC [2]: inactive; diameter of the inhibition zone (DIZ) [35]: 19 mm; MIC [16]: inactive |
